Measurements taken from ChEMBL document CHEMBL1125014, “Synthesis and structure-activity relationships of new 9-N-alkyl derivatives of 9(S)-erythromycylamine” (1990).
Converted amounts (≈) assume the structure as drawn.

Legend:
Assay type in all cases: functional
[1] = test system: Haemophilus influenzae; experiment: MIC value was measured against haemophilus influenzae CL
[2] = test system: Staphylococcus aureus; experiment: Effective dose against mice infected with Staphylococcus aureus after peroral administration (in vivo); conditions: in Mus musculus, po
[3] = test system: Streptococcus pneumoniae; experiment: Effective dose against mice infected with streptococcus pneumoniae after peroral administration (in vivo); conditions: in Mus musculus, po
[4] = test system: Streptococcus pyogenes; experiment: Effective dose against mice infected with streptococcus pyogenes after peroral administration (in vivo); conditions: in Mus musculus, po
[5] = test system: Streptococcus pneumoniae; experiment: MIC value was measured against streptococcus pneumoniae park1
Procedure, shortened: (§1)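 Susceptibility determined by standard agar-dilution method against a panel of bacterial strains.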

[6] = test system: Staphylococcus aureus; experiment: MIC value measured against staphylococcus aureus X1
[7] = test system: Enterococcus faecalis; experiment: MIC value was measured against streptococcus faecalis X66; procedure, shortened: as §1
[8] = test system: Streptococcus pyogenes; experiment: MIC value measured against streptococcus pyogenes C203
[9] = test system: Staphylococcus epidermidis; experiment: microbe, parasite or virus in culture
[10] = test system: Enterococcus faecalis; experiment: MIC value was measured against streptococcus faecalis.
[11] = test system: Streptococcus pneumoniae; experiment: MIC value measured against streptococcus pneumoniae Park1
[12] = test system: Haemophilus influenzae; experiment: MIC value was measured against haemophilus influenzae.; procedure, shortened: as §1
[13] = test system: Mus musculus; experiment: ED50 value was measured by sc administration against streptococcus pyogenes infection in mice (in vivo, in experiment 1)
Procedure, shortened: (§2)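 Infected mice were dosed orally or subcutaneously at 1 and 5 h postinfection, 0.25 mL of antibiotic solution in 10% aqueous ethanol per dose. Tartaric acid was added where needed for solubility. Several dose concentrations were tested to give the ED50.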

[14] = test system: Mus musculus; experiment: ED50 value was measured by sc administration against streptococcus pyogenes infection in mice (in vivo, in experiment 2); procedure, shortened: as §2
[15] = test system: Mus musculus; experiment: ED50 value was measured by po administration against streptococcus pyogenes infection in mice (in vivo, in experiment 1); procedure, shortened: as §2
[16] = test system: Mus musculus; experiment: ED50 value was measured by po administration against streptococcus pyogenes infection in mice (in vivo, in experiment 2); procedure, shortened: as §2
[17] = test system: Mus musculus; experiment: ED50 value was measured by sc administration against staphylococcus aureus infection in mice (in vivo, in experiment 1); procedure, shortened: as §2
[18] = test system: Mus musculus; experiment: ED50 value was measured by sc administration against staphylococcus aureus infection in mice (in vivo, in experiment 2); procedure, shortened: as §2
[19] = test system: Mus musculus; experiment: ED50 value was measured by sc administration against streptococcus pneumoniae infection in mice (in vivo, in experiment 1); procedure, shortened: as §2
[20] = test system: Mus musculus; experiment: ED50 value was measured by sc administration against streptococcus pneumoniae infection in mice (in vivo, in experiment 2); procedure, shortened: as §2
[21] = test system: Mus musculus; experiment: ED50 value was measured by po administration against staphylococcus aureus infection in mice (in vivo, in experiment 1); procedure, shortened: as §2
[22] = test system: Mus musculus; experiment: ED50 value was measured by po administration against streptococcus pneumoniae infection in mice (in vivo, in experiment 1); procedure, shortened: as §2
[23] = test system: Mus musculus; experiment: ED50 value was measured by po administration against streptococcus pneumoniae infection in mice (in vivo, in experiment 2); procedure, shortened: as §2
[24] = test system: Mus musculus; experiment: ED50 value was measured by po administration against staphylococcus aureus infection in mice (in vivo, in experiment 2); procedure, shortened: as §2

SMILES	MIC [1] [mg/L]	MIC [5] [mg/L]	MIC [6] [mg/L]	MIC [7] [mg/L]	MIC [8] [mg/L]	MIC [9] [mg/L]	MIC [10] [mg/L]	MIC [11] [mg/L]	ED50 [2] [mg/kg]	ED50 [3] [mg/kg]	ED50 [4] [mg/kg]	further results
CC[C@H]1OC(=O)[C@H](C)[C@@H](OC2CC(C)(OC)C(O)C(C)O2)[C@H](C)[C@@H](OC2OC(C)CC(N(C)C)C2O)[C@](C)(O)C[C@@H](C)[C@@H](N)[C@H](C)[C@@H](O)[C@H]1C (stereo not given in full)	16 (≈ 22.3 µM)	–	2 (≈ 2.78 µM)	–	0.25 (≈ 0.348 µM)	1 (≈ 1.39 µM)	1 (≈ 1.39 µM)	–	–	–	–	–
CC[C@H]1OC(=O)[C@H](C)[C@@H](OC2CC(C)(OC)C(O)C(C)O2)[C@H](C)[C@@H](OC2OC(C)CC(N(C)C)C2O)[C@](C)(O)C[C@@H](C)/C(=N\O)[C@H](C)[C@@H](O)[C@H]1C (stereo not given in full)	1 (≈ 1.36 µM)	–	0.5 (≈ 0.682 µM)	–	0.015 (≈ 0.0205 µM)	0.25 (≈ 0.341 µM)	1 (≈ 1.36 µM)	0.008 (≈ 0.0109 µM)	–	–	–	–
CCCCC/C=C/CCCN[C@@H]1[C@H](C)[C@@H](O)[C@](C)(O)[C@@H](CC)OC(=O)[C@H](C)[C@@H](OC2CC(C)(OC)C(O)C(C)O2)[C@H](C)[C@@H](OC2OC(C)CC(N(C)C)C2O)[C@](C)(O)C[C@H]1C (stereo not given in full)	2 (≈ 2.29 µM)	–	0.5 (≈ 0.573 µM)	–	0.008 (≈ 0.00916 µM)	0.25 (≈ 0.286 µM)	0.12 (≈ 0.137 µM)	–	–	–	–	MIC [12]: 2 mg/L (≈ 2.29 µM)
CC[C@H]1OC(=O)[C@H](C)[C@@H](OC2CC(C)(OC)C(O)C(C)O2)[C@H](C)[C@@H](OC2OC(C)CC(N(C)C)C2O)[C@](C)(O)C[C@@H](C)[C@H](NCCC2=C(C)CCCC2(C)C)[C@H](C)[C@@H](O)[C@]1(C)O (stereo not given in full)	4 (≈ 4.52 µM)	–	1 (≈ 1.13 µM)	0.12 (≈ 0.136 µM)	0.5 (≈ 0.565 µM)	1 (≈ 1.13 µM)	–	–	> 50	> 50	> 50	–

Second part, led by results:

MIC [1] [mg/L]	MIC [5] [mg/L]	MIC [6] [mg/L]	MIC [7] [mg/L]	MIC [8] [mg/L]	MIC [9] [mg/L]	MIC [10] [mg/L]	MIC [11] [mg/L]	SMILES	ED50 [2] [mg/kg]	ED50 [3] [mg/kg]	ED50 [4] [mg/kg]	further results
2 (≈ 2.34 µM)	0.015 (≈ 0.0176 µM)	1 (≈ 1.17 µM)	0.06 (≈ 0.0703 µM)	0.015 (≈ 0.0176 µM)	0.5 (≈ 0.586 µM)	–	–	CC[C@H]1OC(=O)[C@H](C)[C@@H](OC2CC(C)(OC)C(O)C(C)O2)[C@H](C)[C@@H](OC2OC(C)CC(N(C)C)C2O)[C@](C)(O)C[C@@H](C)[C@H](NCCCc2ccccc2)[C@H](C)[C@@H](O)[C@]1(C)O (stereo not given in full)	37	17	14	–
4 (≈ 4.9 µM)	–	0.5 (≈ 0.612 µM)	–	0.06 (≈ 0.0734 µM)	0.5 (≈ 0.612 µM)	0.25 (≈ 0.306 µM)	0.03 (≈ 0.0367 µM)	CC[C@H]1OC(=O)[C@H](C)[C@@H](OC2CC(C)(OC)C(O)C(C)O2)[C@H](C)[C@@H](OC2OC(C)CC(N(C)C)C2O)[C@](C)(O)C[C@@H](C)[C@H](NC2CCCCC2)[C@H](C)[C@@H](O)[C@]1(C)O (stereo not given in full)	–	–	–	–
4 (≈ 4.78 µM)	0.06 (≈ 0.0717 µM)	1 (≈ 1.19 µM)	0.5 (≈ 0.597 µM)	0.12 (≈ 0.143 µM)	0.5 (≈ 0.597 µM)	–	–	CC[C@H]1OC(=O)[C@H](C)[C@@H](OC2CC(C)(OC)C(O)C(C)O2)[C@H](C)[C@@H](OC2OC(C)CC(N(C)C)C2O)[C@](C)(O)C[C@@H](C)[C@H]2[C@H](C)[C@@H](OCN2Cc2ccccc2)[C@]1(C)O (stereo not given in full)	> 50	15	16	–
4 (≈ 4.71 µM)	0.008 (≈ 0.00942 µM)	1 (≈ 1.18 µM)	0.25 (≈ 0.294 µM)	0.008 (≈ 0.00942 µM)	0.5 (≈ 0.589 µM)	–	–	CC[C@H]1OC(=O)[C@H](C)[C@@H](OC2CC(C)(OC)C(O)C(C)O2)[C@H](C)[C@@H](OC2OC(C)CC(N(C)C)C2O)[C@](C)(O)C[C@@H](C)[C@H](NCC#Cc2ccccc2)[C@H](C)[C@@H](O)[C@]1(C)O (stereo not given in full)	> 50	34	27	–
1 (≈ 1.26 µM)	–	0.5 (≈ 0.63 µM)	–	0.12 (≈ 0.151 µM)	0.25 (≈ 0.315 µM)	–	0.015 (≈ 0.0189 µM)	CC[C@H]1OC(=O)[C@H](C)[C@@H](OC2CC(C)(OC)C(O)C(C)O2)[C@H](C)[C@@H](OC2OC(C)CC(N(C)C)C2O)[C@](C)(O)C[C@@H](C)[C@H](NCCOC)[C@H](C)[C@@H](O)[C@]1(C)O (stereo not given in full)	35	19	16	MIC [12]: 1 mg/L (≈ 1.26 µM); ED50 [13]: 1.7 mg/kg; ED50 [14]: 2.1 mg/kg; ED50 [15]: 16 mg/kg; ED50 [16]: 16 mg/kg; ED50 [17]: 2 mg/kg; ED50 [18]: 2.5 mg/kg; ED50 [19]: 2 mg/kg; ED50 [20]: 3.3 mg/kg; ED50 [21]: 44 mg/kg; ED50 [22]: 25 mg/kg; ED50 [23]: 19 mg/kg; ED50 [24]: 35 mg/kg
64 (≈ 79.4 µM)	–	4 (≈ 4.96 µM)	–	0.12 (≈ 0.149 µM)	4 (≈ 4.96 µM)	8 (≈ 9.92 µM)	4 (≈ 4.96 µM)	CC[C@H]1OC(=O)[C@H](C)[C@@H](OC2CC(C)(OC)C(O)C(C)O2)[C@H](C)[C@@H](OC2OC(C)CC(N(C)C)C2O)[C@](C)(O)C[C@@H](C)[C@H](NCCCCN)[C@H](C)[C@@H](O)[C@]1(C)O (stereo not given in full)	–	–	–	–
